Series [1] deals with Candida albicans. As to the kind of experiment: Antifungal activity against azole-resistant Candida albicans clinical isolate 7.O.A assessed as growth inhibition after 24 to 48 hrs by CLSI microbroth dilution method. It is filed as functional. The method in brief:
(§1)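 Microbroth dilution per CLSI M27-A3. Isolates subcultured for purity, incubated at 35 °C; five colonies >1 mm suspended in saline, adjusted to 0.5 × 10³ to 2.5 × 10³ in RPMI 1640 buffered to pH 7.0 with 0.165 M MOPS. Compounds diluted in RPMI to final […]. Read visually after 24 h and 48 h at 35 °C; MIC judged by turbidity against drug-free growth control.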

Series [2] deals with Nakaseomyces glabratus. Nature of the series: Antifungal activity against voriconazole-resistant Candida glabrata clinical isolate 730 assessed as growth inhibition after 24 to 48 hrs by CLSI microbroth dilution method. The format is functional. The method in brief:
as §1
(In broth dilution the organism is exposed to a series of concentrations in liquid medium.)

The subject of series [3] is Nakaseomyces glabratus. As to the kind of experiment: Antifungal activity against voriconazole-resistant Candida glabrata clinical isolate 724 assessed as growth inhibition after 24 to 48 hrs by CLSI microbroth dilution method. The format is functional. The method in brief: as §1
Series [4] deals with Candida parapsilosis. Nature of the series: Antifungal activity against anidulafungin-resistant Candida parapsilosis isolate 22019 assessed as growth inhibition after 24 to 48 hrs by CLSI microbroth dilution method. The format is functional. Particulars: Lodderomyces parapsilosis. The method in brief: as §1
The subject of series [5] is Nakaseomyces glabratus. As to the kind of experiment: Antifungal activity against fluconazole-resistant Candida glabrata isolate 6258 assessed as growth inhibition after 24 to 48 hrs by CLSI microbroth dilution method. The format is functional. The method in brief: as §1
In series [6] the test system is Candida albicans. Nature of the series: Antifungal activity against caspofungin-resistant Candida albicans assessed as growth inhibition after 24 to 48 hrs by CLSI microbroth dilution method.
Series [7] concerns Candida albicans. Nature of the series: Antifungal activity against fluconazole-resistant Candida albicans clinical isolate 5.O.A assessed as growth inhibition after 24 to 48 hrs by CLSI microbroth dilution method. It is filed as functional. The method in brief:
as §1

Series [8] has as its system Candida parapsilosis. Nature of the series: Antifungal activity against anidulafungin-resistant Candida parapsilosis ANF8 assessed as growth inhibition after 24 to 48 hrs by CLSI microbroth dilution method. It is filed as functional. Particulars: Lodderomyces parapsilosis. The method in brief: as §1
A short description of series [9]: Cytotoxicity against mouse NIH/3T3 cells assessed as cell viability at 62.5 ug/mL after 24 hrs by MTT assay relative to control. It is filed as cell-based, NIH3T3. Particulars: read-out: Activity. The method in brief:
(§2)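 NIH/3T3 fibroblasts kept in DMEM with 10% fetal calf serum, penicillin/streptomycin, 37 °C, 5% CO2. Cells seeded at 2 × 10⁴ cells/mL, grown 24 h, then given compound (DMSO stock diluted in medium, final DMSO <0.1%) for 24 h. MTT at 0.5 mg/mL final added for 4 h, formazan dissolved in DMSO, absorbance read at 540 nm. Triplicate wells, mean ± SD, assay run twice.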

The nature of series [10]: Cytotoxicity against mouse NIH/3T3 cells assessed as cell viability at 1 ug/mL after 24 hrs by MTT assay relative to control. The format is cell-based, NIH3T3. Particulars: read-out: Activity. The method in brief: as §2
On the technique in general: Formazan colour is commonly taken as a measure of viable cells.

The nature of series [11]: Cytotoxicity against mouse NIH/3T3 cells assessed as cell viability at 0.5 ug/mL after 24 hrs by MTT assay relative to control. The format is cell-based, NIH3T3. Particulars: read-out: Activity. The method in brief:
as §2

Series [12] is described as follows: Cytotoxicity against mouse NIH/3T3 cells assessed as cell viability at 31.3 ug/mL after 24 hrs by MTT assay relative to control. The format is cell-based, NIH3T3. The settings on record: read-out: Activity. The method in brief: as §2

Molecules are shown by their SMILES. In brackets after ≈: the same amount, converted by molar mass.

One may read the MIC as the smallest concentration in the dilution series that meets the test's criterion for growth inhibition. As for `C/C(=N\Nc1nc([C@@H]2CCCN2C(=O)OCc2ccccc2)cs1)c1ccc2c(c1)CCC2`, the MIC in series [1], in [2], in series [3], in series [4], in [5] and in [6] was above 16 µg/mL in each case. The minimum inhibitory concentration (MIC) in series [7] and in series [8] was above 16 µg/mL each time.
On to `COc1ccc(O)c(-c2csc(N/N=C/c3ccc4c(c3)OCO4)n2)c1`, for which the MIC in [1], in series [2], in series [3], in series [4], in [5] and in series [6] was above 16 µg/mL throughout. The MIC in series [7] and in [8] was above 16 µg/mL in each case.
In the case of `COc1ccc(O)c(-c2csc(NN=C3CCCCC3)n2)c1`, the MIC is above 16 µg/mL in [1]; 8 µg/mL (≈ 25.2 µM) in series [2]; above 16 µg/mL in series [3]; 16 µg/mL (≈ 50.4 µM) in series [4]; 16 µg/mL (≈ 50.4 µM) in series [5]; above 16 µg/mL in series [6]. Further, the MIC in series [7] and in [8] was above 16 µg/mL in each case.
As to `COc1ccc(O)c(-c2csc(N/N=C/c3ccc4ccccc4c3)n2)c1`, the MIC was 2 µg/mL (≈ 5.33 µM) in series [1]; above 16 µg/mL in series [2]; above 16 µg/mL in series [3]; above 16 µg/mL in series [4]; above 16 µg/mL in series [5]; above 16 µg/mL in [6]. Moreover, the MIC in series [7] and in series [8] was above 16 µg/mL in each case. Moreover, the viability at 24 h, 62.5 ug/mL in series [9] came out at 52.7%. For the same compound, the viability at 24 h, 1 ug/mL in [10] was 69.2%. Moreover, the viability at 24 h, 0.5 ug/mL in [11] is 83.7%. In addition, the viability at 24 h, 31.3 ug/mL in series [12] amounted to 45.3%.
Regarding `COc1ccc(O)c(-c2csc(N/N=C/c3c[nH]c4ccccc34)n2)c1`, the MIC in series [1] was 0.5 µg/mL (≈ 1.37 µM); in series [2] it was 0.5 µg/mL (≈ 1.37 µM); in [3], above 16 µg/mL; in series [4] it was above 16 µg/mL; in series [5], above 16 µg/mL; in [6] it was 2 µg/mL (≈ 5.49 µM). For the same compound, the MIC in series [7] and in [8] was 0.25 µg/mL (≈ 0.686 µM) in each case. Moreover, the viability at 24 h, 62.5 ug/mL in [9] turned out to be 50.2%. Besides, in [10], the viability at 24 h, 1 ug/mL amounted to 80.6%. Moreover, in series [11], the viability at 24 h, 0.5 ug/mL came out at 91.9%. Moreover, the viability at 24 h, 31.3 ug/mL in series [12] was found to be 70.6%.
With `COc1ccc(O)c(-c2csc(N/N=C/c3cnc4ccccn34)n2)c1`, the minimal inhibitory concentration (MIC) in series [1], in series [2], in series [3], in [4], in [5] and in series [6] was above 16 µg/mL throughout. Further, the minimal inhibitory concentration (MIC) in series [7] and in series [8] was above 16 µg/mL throughout.
Turning to `COc1ccc(O)c(-c2csc(N/N=C/c3cc4ccccc4o3)n2)c1`, the MIC in series [1], in [2], in series [3], in [4], in series [5] and in [6] was above 16 µg/mL each time. Further, the minimum inhibitory concentration (MIC) in series [7] and in series [8] was above 16 µg/mL each time.
On to `COc1ccc(O)c(-c2csc(N/N=C/c3cc[nH]c3)n2)c1`, for which the MIC in series [1] is above 16 µg/mL; in series [2], 16 µg/mL (≈ 50.9 µM); in [3], 8 µg/mL (≈ 25.4 µM); in series [4], 16 µg/mL (≈ 50.9 µM); in series [5], above 16 µg/mL; in series [6] it was 16 µg/mL (≈ 50.9 µM). In addition, the MIC in series [7] was 16 µg/mL (≈ 50.9 µM); in [8], above 16 µg/mL.
`COc1ccc(O)c(-c2csc(N/N=C/c3ccco3)n2)c1`: the MIC in [1], in series [2], in series [3], in series [4], in series [5] and in series [6] was above 16 µg/mL throughout. Further, the MIC in [7] and in [8] was above 16 µg/mL in each case.

These data come from ChEMBL document CHEMBL2331219, “Synthesis and anti-Candida activity of novel 2-hydrazino-1,3-thiazole derivatives” (Bioorg Med Chem Lett, 2013).
